Test results: ChEMBL document CHEMBL2413046, “Analogs of iso-azepinomycin as potential transition-state analog inhibitors of guanase: synthesis, biochemical screening, and structure-activity correlations of various selectively substituted imidazo[4,5-e][1,4]diazepines” (Bioorg Med Chem, 2013)

Legend:
[1] = Inhibition of rabbit liver guanase assessed as inhibition of guanine hydrolysis by Lineweaver-Burk plot method; set-up: species or system Oryctolagus cuniculus
Outline: (§1)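 Rabbit liver guanase (ammonium sulfate suspension, diluted to 0.1278 U/mL; 0.0077 units per assay) in 0.05 M Tris-HCl pH 7.4, 25°C, 1.0 mL final volume. Guanine 5–40 µM (5–6 levels) at fixed inhibitor 10, 20 or 30 µM (DMSO or methanol stocks). Initial rate from absorbance decrease at 245 nm, mean of two data sets; Ki from Lineweaver-Burk plots.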

[2] = Competitive reversible inhibition of rabbit liver guanase assessed as inhibition of guanine hydrolysis by Lineweaver-Burk plot method; set-up: species or system Oryctolagus cuniculus; outline: as §1

| Structure (SMILES) | Ki [1] [µM] | Ki [2] [µM] |
| --- | --- | --- |
| COC1CNC(=O)c2nc[nH]c2N1Cc1ccccc1 (stereo unspecified) | 8.8 |  |
| COC1CNC(=O)c2ncn(Cc3ccccc3)c2N1 (stereo unspecified) |  | 40 |
| COc1ccc(Cn2cnc3c2C(=O)NCC(OC)N3Cc2ccccc2)cc1 (stereo unspecified) | 26.5 |  |
| COC1CNC(=O)c2ncn(Cc3ccc(F)cc3)c2N1 (stereo unspecified) | 39.7 |  |
| COc1ccc(Cn2cnc3c2C(=O)NCC(OC)N3)cc1 (stereo unspecified) | 47.5 |  |
| CCOC1CNC(=O)c2ncn(Cc3ccc(OC)cc3)c2N1 (stereo unspecified) | 33.4 |  |
| CCOC1CNC(=O)c2c(ncn2Cc2ccc(OC)cc2)N1Cc1ccccc1 (stereo unspecified) | 43.8 |  |
| COc1ccc(Cn2cnc3c2NC(OC)CNC3=O)cc1 (stereo unspecified) | 21 |  |
| CCCCOC1CNC(=O)c2ncn(Cc3ccccc3)c2N1 (stereo unspecified) |  | 54 |
| CCOC1CNC(=O)c2ncn(Cc3ccccc3)c2N1 (stereo unspecified) |  | 47 |
| O=C1NC(O)CNc2nc[nH]c21 (stereo unspecified) [AZEPINOMYCIN] | 2.5 |  |
